Laboratory results from ChEMBL document CHEMBL1149103, “Anticonvulsant activity of phenylmethylenehydantoins: a structure-activity relationship study” (2004).

Assays:
Mus musculus [1] = species: Mus musculus; assay: Anticonvulsant activity measured as effective dose required to produce a response score of 2.5 in MES assay on mice; assay type: functional
In short: (§1)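 Male Swiss albino mice ([…]), pre-screened by passing a 5 min rotorod test. Compound in DMSO given ip, starting at 100 mg/kg, later doses raised or lowered to complete the dose-activity profile. After 30 min, 45 mA ([…]) for 0.2 s via auricular electrodes. Seizure scored 1 (no protection) to 4 (full), averaged over 5-6 mice per dose. Effective dose taken as the dose giving a score of 2.5; log value used for QSAR.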

Mus musculus [2] = species: Mus musculus; assay: Anticonvulsant activity expressed as log(1/EDMES(2.5)) in MES assay on mice that responded a score of 2.5; assay type: functional; in short: as §1

SMILES	EDMES(2.5) (Mus musculus [1])	Log 1/EDMES(2.5) (Mus musculus [2])
O=C1NC(=O)/C(=C/c2cccc(F)c2)N1	172 mg/kg	-2.24
O=C1NC(=O)/C(=C/c2ccccc2Cl)N1	198 mg/kg	-2.3
Cc1ccc(/C=C2\NC(=O)NC2=O)c(C)c1	39 mg/kg	-1.59
O=C1NC(=O)/C(=C/c2ccccn2)N1	141 mg/kg	-2.15
O=C1NC(=O)/C(=C/c2ccccc2C(F)(F)F)N1	>200 mg/kg	-2.3
COc1cccc(/C=C2\NC(=O)NC2=O)c1	>200 mg/kg	-2.3
COc1ccc(/C=C2\NC(=O)NC2=O)cc1	>200 mg/kg	-2.3
CC(C)(C)c1ccc(/C=C2\NC(=O)NC2=O)cc1	>200 mg/kg	-2.3
Cc1ccccc1/C=C1\NC(=O)NC1=O	59 mg/kg	-1.77
CCCOc1ccc(/C=C2\NC(=O)NC2=O)cc1	77 mg/kg	-1.89
O=C1NC(=O)/C(=C/c2ccc(-c3ccccc3)cc2)N1	>200 mg/kg	-2.3
O=C1NC(=O)/C(=C/c2c[nH]c3ccccc23)N1	>200 mg/kg	-2.3
O=C1NC(=O)/C(=C/c2cccc3ccccc23)N1	>200 mg/kg	-2.3
CC(C)c1ccc(/C=C2\NC(=O)NC2=O)cc1	80 mg/kg	-1.9
Cc1cc(C)c(/C=C2/NC(=O)NC2=O)c(C)c1	28 mg/kg	-1.45
O=C1NC(=O)C(c2ccccc2)(c2ccccc2)N1 [PHENYTOIN]	30 mg/kg	-1.48
O=C1NC(=O)/C(=C/c2cccc([N+](=O)[O-])c2)N1	>200 mg/kg	-2.3
O=C1NC(=O)/C(=C/c2ccccc2)N1	125 mg/kg	-2.1
Cc1cc(C)c(/C=C2\NC(=O)NC2=O)cc1C	>200 mg/kg	-2.3
O=C1NC(=O)/C(=C/c2ccc(Cl)cc2)N1	>200 mg/kg	-2.3
O=C1NC(=O)/C(=C/c2ccccc2F)N1	>200 mg/kg	-2.3
CCOc1ccc(/C=C2\NC(=O)NC2=O)cc1	107 mg/kg	-2.03
CCN(CC)c1ccc(/C=C2\NC(=O)NC2=O)cc1	>200 mg/kg	-2.3
O=C1NC(=O)/C(=C/c2cccc(Cl)c2)N1	82 mg/kg	-1.91
CCCCc1ccc(/C=C2\NC(=O)NC2=O)cc1	121 mg/kg	-2.08
O=C1NC(=O)/C(=C/c2ccc(F)cc2)N1	>200 mg/kg	-2.3
O=C1NC(=O)/C(=C/c2cccc(Oc3ccccc3)c2)N1	>200 mg/kg	-2.3
N#Cc1ccc(/C=C2\NC(=O)NC2=O)cc1	>200 mg/kg	-2.3

SMILES	EDMES(2.5) (Mus musculus [1])	Log 1/EDMES(2.5) (Mus musculus [2])
CN(C)c1ccc(/C=C2\NC(=O)NC2=O)cc1	>200 mg/kg	-2.3
CCCCOc1ccc(/C=C2\NC(=O)NC2=O)cc1	>200 mg/kg	-2.3
O=C1NC(=O)/C(=C/c2ccc(O)cc2)N1 [4-HYDROXYPHENYLMETHYLENE HYDANTOIN]	>200 mg/kg	-2.3
O=C1NC(=O)/C(=C/c2ccc3[nH]c4ccccc4c3c2)N1	>200 mg/kg	-2.3
O=C1NC(=O)/C(=C/c2cccc(C(F)(F)F)c2)N1	115 mg/kg	-2.06
O=C1NC(=O)/C(=C\c2c(Cl)cccc2Cl)N1	72 mg/kg	-1.86
CCc1ccc(/C=C2\NC(=O)NC2=O)cc1	74 mg/kg	-1.87
O=C1NC(=O)/C(=C/c2cccs2)N1	>200 mg/kg	-2.3
O=C1NC(=O)/C(=C/c2ccc3ccccc3c2)N1	>200 mg/kg	-2.3
O=C1NC(=O)/C(=C/c2ccc(F)c(F)c2)N1	121 mg/kg	-2.08
Cc1ccc(/C=C2\NC(=O)NC2=O)cc1	>200 mg/kg	-2.3
O=C1NC(=O)/C(=C/c2ccc(OCc3ccccc3)cc2)N1	157 mg/kg	-2.2
CCOc1ccccc1/C=C1\NC(=O)NC1=O	>200 mg/kg	-2.3
O=C1NC(=O)/C(=C/c2cccc(Br)c2)N1	89 mg/kg	-1.95
COc1ccccc1/C=C1\NC(=O)NC1=O	84 mg/kg	-1.92
O=C1NC(=O)/C(=C/c2ccccc2O)N1	>200 mg/kg	-2.3
O=C1NC(=O)/C(=C/c2ccccc2Br)N1	>200 mg/kg	-2.3
O=C1NC(=O)/C(=C/c2cccc(O)c2)N1	>200 mg/kg	-2.3
COc1ccc(/C=C2\NC(=O)NC2=O)c(OC)c1	175 mg/kg	-2.24
Cc1cccc(/C=C2\NC(=O)NC2=O)c1	74 mg/kg	-1.87
O=C1NC(=O)/C(=C/c2ccco2)N1	167 mg/kg	-2.22
O=C1NC(=O)/C(=C/c2ccccc2OCc2ccccc2)N1	>200 mg/kg	-2.3
O=C1NC(=O)/C(=C/c2ccc(C(F)(F)F)cc2)N1	64 mg/kg	-1.81
O=C1NC(=O)/C(=C/c2ccc(Br)cc2)N1	>200 mg/kg	-2.3
O=C1NC(=O)/C(=C/C2CCCCC2)N1	156 mg/kg	-2.19
O=C1NC(=O)/C(=C/c2ccc(Cl)cc2Cl)N1	>200 mg/kg	-2.3
O=C1NC(=O)/C(=C/c2ccc([N+](=O)[O-])cc2)N1	>200 mg/kg	-2.3
